Assay results as given in ChEMBL document CHEMBL3774372, “Design, physico-chemical properties and biological evaluation of some new N-[(phenoxy)alkyl]- and N-{2-[2-(phenoxy)ethoxy]ethyl}aminoalkanols as anticonvulsant agents” (Bioorg Med Chem, 2016).
Calls of active or inactive are those of the source.

Columns and labels:
[1] = tested on: Mus musculus; assay: Anticonvulsant activity in mouse assessed as protection against maximal electric shock-induced seizures at 30 mg/kg, ip measured after 4 hrs; format: functional, organism-based
In short: (§1)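 Mice dosed ip with suspension in 0.5% methylcellulose; maximal electroshock applied at the listed time after dosing. Protection = abolition of hindlimb tonic extension component of seizure; reported as animals protected/animals tested.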

[2] = tested on: Vibrio harveyi; assay: Antimutagenic activity against Vibrio harveyi BB7XM assessed as inhibition of NQNO-induced mutagenicity after 48 hrs; format: functional
In short: (§2)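 V. harveyi cultures grown exponentially to A600 0.1 at 30 °C, exposed to test compound for 15 min, then to NQNO, and grown on to A600 0.3–0.4. 5 × 10⁶ cells plated on BOSS agar with neomycin (100, final). Neomycin-resistant colonies counted after 48 h at 30 °C. Result given as % inhibition of NQNO mutagenicity; three independent repeats.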

[3] = tested on: Vibrio harveyi; assay: Antimutagenic activity against Vibrio harveyi BB7 assessed as inhibition of NQNO-induced mutagenicity after 48 hrs; format: functional; in short: as §2
[4] = tested on: Mus musculus; assay: Anticonvulsant activity in mouse assessed as protection against subcutaneous pentylenetetrazol-induced seizures at 30 mg/kg, ip measured after 4 hrs; format: functional, organism-based
In short: (§3)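 Mice dosed ip as 0.5% methylcellulose suspension; pentylenetetrazole 85 mg/kg in 0.9% NaCl injected subcutaneously into posterior midline, animals watched at least 30 min. Protection = no threshold seizure (single clonic spasm episode lasting ≥5 s); scored protected/tested.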

[5] = tested on: Mus musculus; assay: Neurotoxicity in mouse at 3 mg/kg, ip after 4 hrs by rotarod test; format: toxicity, organism-based; conditions: in vivo
[6] = tested on: Vibrio harveyi; assay: Antimutagenic activity against Vibrio harveyi BB7M assessed as inhibition of NQNO-induced mutagenicity after 48 hrs; format: functional; in short: as §2
[7] = tested on: Vibrio harveyi; assay: Mutagenicity in Vibrio harveyi BB7X assessed as number of colonies after 48 hrs (reference value: 15 to 16 no_unit); format: ADME, organism-based; conditions: in vivo
In short: (§4)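 Vibrio harveyi mutagenicity test: test compound was added to exponentially growing cultures (A600 = 0.1, 30 °C) and grown to OD600 0.3–0.4. Then 5 × 10^6 cells were plated on BOSS agar with neomycin (final 100 µg/mL) and incubated 48 h at 30 °C. Neomycin-resistant colonies were counted. Triplicate; controls were water, DMSO and NQNO 40 ng/mL.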

[8] = tested on: Mus musculus; assay: Anticonvulsant activity in mouse assessed as protection against maximal electric shock-induced seizures at 100 mg/kg, ip measured after 4 hrs; format: functional, organism-based; in short: as §1
[9] = tested on: Mus musculus; assay: Anticonvulsant activity in mouse assessed as protection against maximal electric shock-induced seizures at 30 mg/kg, ip measured after 0.5 hrs; format: functional, organism-based; in short: as §1
[10] = tested on: Mus musculus; assay: Anticonvulsant activity in mouse assessed as protection against maximal electric shock-induced seizures at 3 mg/kg, ip measured after 0.5 hrs; format: functional, organism-based; in short: as §1
[11] = tested on: Mus musculus; assay: Neurotoxicity in mouse at 30 mg/kg, ip after 0.5 hrs by rotarod test; format: toxicity, organism-based; conditions: in vivo
In short: (§5)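 Mice were dosed ip with compound suspended in 0.5% methylcellulose. Rotarod: a 1 in. knurled rod turning at 6 rpm. Neurotoxicity was scored as failure to stay on the rod for at least 1 min in each of three trials. Results are given as the number of animals affected out of the number tested.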

[12] = tested on: Mus musculus; assay: Anticonvulsant activity in mouse assessed as protection against maximal electric shock-induced seizures at 10 mg/kg, ip measured after 0.5 hrs; format: functional, organism-based; in short: as §1
[13] = tested on: Mus musculus; assay: Neurotoxicity in mouse at 300 mg/kg, ip after 0.5 hrs by rotarod test; format: toxicity, organism-based; conditions: in vivo; in short: as §5
[14] = tested on: Mus musculus; assay: Neurotoxicity in mouse at 100 mg/kg, ip after 4 hrs by rotarod test; format: toxicity, organism-based; conditions: in vivo; in short: as §5
[15] = tested on: Vibrio harveyi; assay: Mutagenicity in Vibrio harveyi BB7XM assessed as number of colonies after 48 hrs (reference value: 14 no_unit); format: ADME, organism-based; conditions: in vivo; in short: as §4
[16] = tested on: Mus musculus; assay: Anticonvulsant activity in mouse assessed as protection against subcutaneous pentylenetetrazol-induced seizures at 30 mg/kg, ip measured after 0.5 hrs; format: functional, organism-based; in short: as §3
[17] = tested on: Mus musculus; assay: Neurotoxicity in mouse at 10 mg/kg, ip after 0.5 hrs by rotarod test; format: toxicity, organism-based; conditions: in vivo; in short: as §5
[18] = tested on: Vibrio harveyi; assay: Mutagenicity in Vibrio harveyi BB7 assessed as number of colonies after 48 hrs (reference value: 13 to 14 no_unit); format: ADME, organism-based; conditions: in vivo; in short: as §4
[19] = tested on: Vibrio harveyi; assay: Antimutagenic activity against Vibrio harveyi BB7X assessed as inhibition of NQNO-induced mutagenicity after 48 hrs; format: functional; in short: as §2
[20] = tested on: Vibrio harveyi; assay: Mutagenicity in Vibrio harveyi BB7M assessed as number of colonies after 48 hrs (reference value: 13 to 14 no_unit); format: ADME, organism-based; conditions: in vivo; in short: as §4
[21] = tested on: Mus musculus; assay: Anticonvulsant activity in mouse assessed as protection against maximal electric shock-induced seizures at 10 mg/kg, ip measured after 4 hrs; format: functional, organism-based; in short: as §1
[22] = tested on: Mus musculus; assay: Neurotoxicity in mouse at 10 mg/kg, ip after 4 hrs by rotarod test; format: toxicity, organism-based; conditions: in vivo
[23] = tested on: Mus musculus; assay: Neurotoxicity in mouse at 30 mg/kg, ip after 4 hrs by rotarod test; format: toxicity, organism-based; conditions: in vivo; in short: as §5
[24] = tested on: Mus musculus; assay: Neurotoxicity in mouse at 3 mg/kg, ip after 0.5 hrs by rotarod test; format: toxicity, organism-based; conditions: in vivo; in short: as §5
[25] = tested on: Mus musculus; assay: Anticonvulsant activity in mouse assessed as protection against maximal electric shock-induced seizures at 3 mg/kg, ip measured after 4 hrs; format: functional, organism-based; in short: as §1

CC[C@H](CO)NCCOCCOc1c(C)cccc1C
Activity [1]: inactive
inhibition (INH) [2]: 30%
inhibition (INH) [3]: 81%
Activity [4]: inactive
Activity [5]: Non-toxic
inhibition (INH) [6]: 55%
Activity [7]: 26
Activity [8]: inactive
Activity [9]: Active
Activity [10]: inactive
Activity [11]: Non-toxic
Activity [12]: inactive
Activity [13]: Toxic
Activity [14]: Non-toxic
Activity [15]: 27
Activity [16]: inactive
Activity [17]: Non-toxic
Activity [18]: 20
inhibition (INH) [19]: 56%
Activity [20]: 20
Activity [21]: inactive
Activity [22]: Non-toxic
Activity [23]: Non-toxic
Activity [24]: Non-toxic
Activity [25]: inactive
